Screening results: PubChem, several laboratories
Htt clearance: clearance of mutant huntingtin inclusions, primary screen, imaging, HeLa Exon1htt(103Q)mCFP, confocal imaging; aggregate imaging; zero = plate's median compound well; inhibition, % at 1.5 µM; actives 0.42% (n = 47,000); AID 853, 2007;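 active = inhibition of aggregate fluorescence above about 70%, also judged a hit by eye on the cell image, limit read from the data, passing the limit was not always enough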;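 note: cells exposed to compound for three days before fixation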
M1 agonist: M1 muscarinic receptor agonists, primary screen, CHO-M1 cells, Fluo-4 calcium, agonist mode; Fluo-4 calcium fluorescence; stronger effect = higher value; B-score at 10 µM; actives 3% (n = 64,000); AID 626, 2007;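 active = fluorescence rise, raw or as B-score row- and column-corrected plate score, outside the 99.7% band of its plate's samples, either direction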
Jurkat tox 60K: cytotoxicity toward Jurkat T cells, primary screen, cytotoxicity control, cell-based, Jurkat E6.1, 60K MLSMR library. Jurkat E6.1 viability, ATP luminescence, 48 h. inhibition, % at 4 µM. actives 1.2% (n = 56,000);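 active = inhibition above the mean inhibition of all tested compounds plus 3 SD, cut at about 28% in these data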
M1 antagonist: antagonists of rat M1 muscarinic receptor; Muscarinic acetylcholine receptor M1 (Rattus norvegicus), P08482; CHO-M1 cells, Fluo-4 calcium, ACh EC80 antagonist mode; stronger effect = lower value; B-score at 10 µM; actives 3.4% (n = 64,000); AID 628, 2007;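 active = calcium fluorescence response, raw or row-and-column corrected B-score, differing from the plate sample mean either way at a set confidence level, mostly lower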
HEK293 NFkB inh: inhibitors of PMA/ionomycin-induced NF-kB reporter, primary screen, antigen receptor NF-kB inhibitor project, cell-based, HEK-293 luciferase reporter, luminescence; HEK-293 NF-kB luciferase reporter; actives 0.21% (n = 62,000); inhibition, % at 3 µM;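 active = inhibition above the mean of all tested compounds plus 3 SD, cut at about 40% in these data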
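Reagent: PMA plus ionomycin mix as NF-kB-activating stimulus. Assay system: NF-kB luciferase reporter HEK-293 cells. Technique: luminescence from luciferase substrate reagent. Incubation: 1 h compound pre-incubation, 16 h PMA/ionomycin at 37 °C. Benchmarks: DMSO only as uninhibited control, 10 µM reference inhibitor as full inhibition. Repeats: tested once.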
D1 allo mod: D1 CRE-luciferase signal change, two-sided – cell-based, HEK293 D1, dopamine EC30, D1 allosteric modulator project, primary screen | dopamine EC30 potentiation; actives deviate in either direction | B-score at 10 µM | actives 5.9% (n = 58,000) | AID 641, 2007;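 active = luminescence count or its row- and column-corrected plate score outside the 99.7% band of the plate's sample wells, on either side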
Target sequence (P21728 whole entry, looked up): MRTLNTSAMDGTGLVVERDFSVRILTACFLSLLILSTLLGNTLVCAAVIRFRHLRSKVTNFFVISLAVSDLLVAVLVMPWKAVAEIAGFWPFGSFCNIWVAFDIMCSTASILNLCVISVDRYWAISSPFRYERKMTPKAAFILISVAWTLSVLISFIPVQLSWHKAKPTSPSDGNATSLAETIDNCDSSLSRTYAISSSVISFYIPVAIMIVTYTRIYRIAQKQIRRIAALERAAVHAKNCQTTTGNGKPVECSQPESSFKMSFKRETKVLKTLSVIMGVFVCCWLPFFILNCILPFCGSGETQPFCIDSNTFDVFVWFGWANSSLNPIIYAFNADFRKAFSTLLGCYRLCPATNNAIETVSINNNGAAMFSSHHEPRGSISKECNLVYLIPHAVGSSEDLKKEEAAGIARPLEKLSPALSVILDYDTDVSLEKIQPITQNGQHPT
M1 antag confirm: rat M1 muscarinic receptor antagonists, confirmation, CHO cells, Fluo-4 calcium, duplicate | shares compounds with M1 antagonist | ACh EC80 antagonism; stronger effect = lower value | calcium response (max-min fluorescence) at 10 µM | actives 43% (n = 1,700) | AID 677, 2007;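 active = calcium response below the same-plate mean of wells given acetylcholine alone at its 80%-effect dose, minus 3 SD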
mGluR4 antag: human mGluR4 response to M1 antagonist hits, M1 allosteric modulator project, cell-based, antagonist mode, secondary assay 1; shares compounds with M1 antagonist; CHO-mGluR4 calcium flux, Fluo-4 fluorescence, glutamate EC80; stronger effect = lower value; fluorescence response (max-min) at 10 µM; actives 0.9% (n = 1,700); AID 678, 2007;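 active = fluorescence response below the plate's average for near-maximal glutamate wells, less 3 SD of those wells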;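 note: raw unnormalized fluorescence span taken in the window right after glutamate addition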
Each line names hits and unclear results; the compound was inactive in the other large screens (follow-up assays come after a bar, where shown). Compounds with a hit are over-represented: about 9.5% of the library has one in this group of screens.

Cc1cnc(C(=O)OCC(=O)c2csc(N3CCCCC3)n2)cn1	none
CCCNC(=O)C1=C(C)C(=O)OC12CCC(C)CC2 (stereo unspecified)	M1 antagonist -2.2 | M1 antag confirm inactive | mGluR4 antag inactive
Cc1sc2nc(CN3CCCC3)nc(N3CCN(S(=O)(=O)c4cccs4)CC3)c2c1C	M1 antagonist -3.9 (no result: Htt clearance, Jurkat tox 60K, D1 allo mod) | M1 antag confirm 410 | mGluR4 antag inactive
CN(C)c1nc2n(c(=S)n1)CCS2	none (no result: Jurkat tox 60K, HEK293 NFkB inh, D1 allo mod)
NC(=O)NC(Cc1ccccc1)C(=O)O (stereo unspecified)	none (no result: Htt clearance)
O=C(Nc1nnc(C2CC2)s1)C1Cc2ccccc2CN1S(=O)(=O)c1ccccc1F (stereo unspecified)	none (no result: M1 agonist, Jurkat tox 60K, M1 antagonist, HEK293 NFkB inh, D1 allo mod)
O=C(c1ccco1)N1CCN(CCCCN2C(=O)c3ccccc3C2=O)CC1	M1 antagonist -1.4 (no result: Jurkat tox 60K) | M1 antag confirm inactive | mGluR4 antag inactive
CC(=O)Nc1ccc(S(=O)(=O)Nc2nc(C)cc(-n3nc(C)cc3C)n2)cc1	none
Cc1c(C(=O)NCc2ccccc2)oc2ccc(S(=O)(=O)N3CCC4(CC3)OCCO4)cc12	none (no result: Htt clearance, Jurkat tox 60K, D1 allo mod)
c1ccc(CCN2CN(CCCN3CCOCC3)c3nc4ccccc4n3C2)cc1	M1 antagonist -1.94 | M1 antag confirm inactive | mGluR4 antag inactive
CC1CCc2c(sc(NS(=O)(=O)c3ccccc3)c2C(=O)OC(C)C)C1 (stereo unspecified)	none (no result: M1 agonist, Jurkat tox 60K, M1 antagonist, HEK293 NFkB inh, D1 allo mod)
CNCC(O)Cn1c(C(F)(F)F)nc2ccccc21 (stereo unspecified)	none (no result: M1 agonist, Jurkat tox 60K, M1 antagonist, HEK293 NFkB inh, D1 allo mod)
COc1ccc(N=C2C(=O)Nc3ccccc32)cc1	M1 antagonist -4.4 (no result: Htt clearance) | M1 antag confirm inactive | mGluR4 antag inactive
COc1ccc(C(C(=O)OC(C)CN(C)C)c2ccccc2)cc1 (stereo unspecified)	M1 antagonist -2.97 | M1 antag confirm 333 | mGluR4 antag inactive
O=C(Nc1cccc2ccccc12)c1ccc(Cn2cc(Cl)cn2)cc1	none (no result: M1 agonist, Jurkat tox 60K, M1 antagonist, HEK293 NFkB inh, D1 allo mod)
O=C(CCn1nc(-c2ccc(Cl)cc2)c2ccccc2c1=O)NCCN1CCOCC1	none (no result: M1 agonist, Jurkat tox 60K, M1 antagonist, HEK293 NFkB inh, D1 allo mod)
c1cc2c3c(cccc3c1)C(N1CCCCC1)=N2	M1 antagonist -6.84 (no result: Htt clearance) | M1 antag confirm 224 | mGluR4 antag inactive
CCOCCCNC(=O)NC12CC3CC(CC(C3)C1)C2	M1 antagonist -5.14 (no result: Htt clearance) | M1 antag confirm inactive | mGluR4 antag inactive
NCCCCCc1nnc(SCc2ccccc2Cl)o1	none
O=c1oc2cc(Oc3ccc(C(F)(F)F)cc3[N+](=O)[O-])ccc2c2c1CCCC2	none (no result: M1 agonist, Jurkat tox 60K, M1 antagonist, HEK293 NFkB inh, D1 allo mod)
O=S(=O)(c1ccc(OCC(O)CN2CCC(Cc3ccccc3)CC2)cc1)N1CCOCC1 (stereo unspecified)	M1 antagonist -1 | M1 antag confirm inactive | mGluR4 antag inactive
Cc1cccc(NC(=O)c2sc(NC(=O)c3ccco3)c(C#N)c2C)c1C	M1 antagonist -2.5 | M1 antag confirm inactive | mGluR4 antag inactive
Cc1ccc2c(=O)c(CN(C)C3CCN(C)CC3)c(C)[nH]c2c1C	none (no result: Htt clearance, Jurkat tox 60K, HEK293 NFkB inh)
CC(=O)c1ccc(OCC(O)CN2CCC(C)CC2)cc1 (stereo unspecified)	none (no result: Htt clearance)
c1ccc(-c2ncnc3nc4n(c23)CCC4)cc1	none
CC(C)CCN(C)C1CCN(S(=O)(=O)c2cccc(C(F)(F)F)c2)CC1	M1 antagonist -8.95 (no result: Htt clearance) | M1 antag confirm 215 | mGluR4 antag inactive
C=CCc1ccccc1OCC(O)CN(C(C)C)C(C)C (stereo unspecified)	M1 antagonist -2 (no result: Htt clearance) | M1 antag confirm 382 | mGluR4 antag inactive
CC1CCN(CC(O)COC2CCC(C(C)(C)C)CC2)CC1 (stereo unspecified)	M1 antagonist -4.03 | M1 antag confirm inactive | mGluR4 antag inactive
Cc1ccc(-c2c3c(=O)n(C)c(=O)n(C)c3c3nnc4ccccc4n23)cc1	none
COc1ccc(NC(=O)Cn2cccc2)cc1Cl	none
Cc1ccc2nc3c(cc(C(=O)NCc4ccccc4)c(=N)n3CCCn3ccnc3)c(=O)n2c1	M1 antagonist -4.2 (no result: Htt clearance) | M1 antag confirm inactive | mGluR4 antag inactive
COC(=O)c1cc(NS(=O)(=O)c2ccc3c(c2)CCC(=O)N3)cc(C(=O)OC)c1	none
NCCCCCc1nnc(SC/C=C/c2ccccc2)o1	M1 antagonist -3.6 | M1 antag confirm 450 | mGluR4 antag inactive
COC(=O)Cc1cc(=O)n2[nH]c(C(F)(F)F)nc2n1	none (no result: M1 agonist, Jurkat tox 60K, M1 antagonist, HEK293 NFkB inh, D1 allo mod)
CC(=O)Nc1nc(CC(C)C)cc2c1c(=O)oc1ccccc12	none
Cc1nccn1CCc1n[nH]c(=S)n1Cc1ccccc1	M1 antagonist -9.5 (no result: Htt clearance) | M1 antag confirm 314 | mGluR4 antag inactive
COCc1[nH]nc2c1C(c1ccc(OC)cc1)C(C#N)=C(N)O2 (stereo unspecified)	none (no result: Htt clearance, Jurkat tox 60K, HEK293 NFkB inh, D1 allo mod)
CCN(CC)CCOC(=O)C1(c2ccc(OC)c(OC)c2)CCCC1	M1 antagonist -11 (no result: Htt clearance, Jurkat tox 60K, HEK293 NFkB inh) | M1 antag confirm 165 | mGluR4 antag inactive
COC(=O)c1[nH]c2ccc(Cl)cc2c1NC(=O)CCN1CCN(C2CCCCC2)CC1	M1 antagonist -9.6 | M1 antag confirm 51 | mGluR4 antag inactive
CC(C)C(NC(=O)C1CCCCC1)C(=O)NC1=NCCS1 (stereo unspecified)	none (no result: M1 agonist, Jurkat tox 60K, M1 antagonist, HEK293 NFkB inh, D1 allo mod)
CC(O)C(=O)NCCOCCOCCNC(=O)C(C)O (stereo unspecified)	none (no result: Htt clearance)
CCN(CC)C(=O)C1CCCN(Cc2ccc(F)c(F)c2)C1 (stereo unspecified)	M1 antagonist -4.1 (no result: Htt clearance) | M1 antag confirm inactive | mGluR4 antag inactive
Cc1nnc(SCC(=O)N2CCN(S(=O)(=O)c3ccccc3)CC2)n1Cc1ccccc1	M1 antagonist -6.36 | M1 antag confirm 350 | mGluR4 antag inactive
Cc1nc2ccc(NC(=O)N3CCSCC3)cc2nc1C	none (no result: Jurkat tox 60K)
O=C(Nc1ccccc1)N(C1=NCCC1)c1ccc(OC(F)F)cc1	none (no result: Htt clearance)
CCc1oc2ccccc2c1C(=O)CCN1CCCCC1	M1 antagonist -7.1 (no result: Htt clearance) | M1 antag confirm 196 | mGluR4 antag inactive
COc1ccc2cc(Br)ccc2c1CC(=O)NC1CC(C)(C)NC(C)(C)C1	none (no result: M1 agonist, Jurkat tox 60K, M1 antagonist, HEK293 NFkB inh, D1 allo mod)
O=C(c1ccc(Br)o1)N(Cc1ccccc1)c1ccccn1	none (no result: Htt clearance, Jurkat tox 60K, HEK293 NFkB inh, D1 allo mod)
